A short description of series [1]: Cytotoxicity against human EPC assessed as cell viability at 1 uM measured after 24 to 72 hrs by trypan blue exclusion assay. In kind it is cell-based. The method in brief:
(§1)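 Human cord-blood EPCs seeded at 6,000 cells/well on gelatin, adhered 4 h in complete medium. Then placed in serum-free medium with VEGF-A 20 ng/mL and compound at 1 μM, re-added every 24 h. Cell number and viability measured by trypan blue exclusion at 24, 48 and 72 h. Triplicate, repeated at least three times.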

Series [2] in a line: Stability in human plasma assessed as compound remaining at 1 uM measured up to 8 hrs by HPLC-UV-Vis analysis. It counts as ADME, cell-free. Particulars: read-out: Stability. The essentials: (§2)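 Rat or human plasma diluted to 80% v/v with 100 mM PBS pH 7.4; compound at 1 μM final, 37 °C, protected from light. Aliquots sampled over time up to 8 h, quenched with two volumes MeCN, centrifuged, and analyzed by HPLC-UV-Vis for % compound remaining.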

The test system of series [3] is Mus musculus. As to the kind of experiment: In vivo antiangiogenic activity in EHS derived matrigel plug implanted FVB mouse assessed as inhibition of VEGF-A-induced angiogenesis at 10 mg/kg, by microscopic method.
A short description of series [4]: Stability in rat plasma assessed as compound remaining at 1 uM measured up to 8 hrs by HPLC-UV-Vis analysis. In kind it is ADME, cell-free. As to conditions: read-out: Stability. The method in brief:
as §2

Series [5] can be described thus: n-Octanol-buffer distribution coefficient, log D of the compound at pH 7.4 incubated for 4 hrs by HPLC-UV-vis based shake flask method. In kind it is physicochemical. The method in brief:
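Shake-flask partition between n-octanol and 50 mM MOPS pH 7.4 (ionic strength 0.15 M, KCl) at 25 ± 3 °C. Phases pre-saturated and equilibrated 4 h in the dark; each phase analyzed by HPLC-UV-Vis. Mean of at least three runs with different volume ratios.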

Series [6] can be described thus: Inhibition of VEGF-A-induced cell proliferation in human EPC at 1 uM measured after 24 hrs by trypan blue exclusion assay relative to control. In kind it is functional. The essentials:
as §1

Series [7] has as its system EPC. In words: Inhibition of VEGF-A-induced cell proliferation in human EPC at 1 uM measured after 48 hrs by trypan blue exclusion assay. It counts as functional, cell-based. The method in brief:
as §1

Series [8] is described as follows: Antiangiogenic activity in human EPC assessed as inhibition of VEGF-A induced tubule formation at 10 nM measured after 6 hrs by matrigel based phase contrast microscopic analysis relative to control. It counts as functional. The essentials:
(§3)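 EPCs grown 24 h in EGM-2, trypsinized, resuspended in serum/growth-factor-free EGM-2 with VEGF-A 20 ng/mL plus compound (0.01, 0.1, 1.0 μM) and seeded on growth-factor-reduced Matrigel at 7×10^4 cells/well. Incubated 6 h at 37 °C, photographed by phase contrast. Loops counted in four random fields per well, given as % reduction vs untreated cells. Triplicate.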

For series [9], the target named is T1, Integrin alpha-V/beta-3 (Homo sapiens, UniProt P05106+P06756). In words: Drug uptake in human EPC assessed as alphavbeta3-mediated drug uptake by measuring intracellular content per mg protein at 1 uM measured after 8 hr by HPLC-ESI-MS/MS analysis. In kind it is ADME, cell-based. The essentials:
(§4)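 Confluent EPCs in serum- and growth-factor-free medium received compound at 1 μM final for 1 h at 37 °C. Cells washed with PBS, then extracted immediately or 8 h later with ethanol at 4 °C. Extract measured by HPLC-ESI-MS/MS; protein by Bradford. Reported as nmol/mg protein; uptake rate as pmol/min/mg protein over the first hour. Triplicate.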
Target sequence in this assay (P05106 27-788 limits assumed): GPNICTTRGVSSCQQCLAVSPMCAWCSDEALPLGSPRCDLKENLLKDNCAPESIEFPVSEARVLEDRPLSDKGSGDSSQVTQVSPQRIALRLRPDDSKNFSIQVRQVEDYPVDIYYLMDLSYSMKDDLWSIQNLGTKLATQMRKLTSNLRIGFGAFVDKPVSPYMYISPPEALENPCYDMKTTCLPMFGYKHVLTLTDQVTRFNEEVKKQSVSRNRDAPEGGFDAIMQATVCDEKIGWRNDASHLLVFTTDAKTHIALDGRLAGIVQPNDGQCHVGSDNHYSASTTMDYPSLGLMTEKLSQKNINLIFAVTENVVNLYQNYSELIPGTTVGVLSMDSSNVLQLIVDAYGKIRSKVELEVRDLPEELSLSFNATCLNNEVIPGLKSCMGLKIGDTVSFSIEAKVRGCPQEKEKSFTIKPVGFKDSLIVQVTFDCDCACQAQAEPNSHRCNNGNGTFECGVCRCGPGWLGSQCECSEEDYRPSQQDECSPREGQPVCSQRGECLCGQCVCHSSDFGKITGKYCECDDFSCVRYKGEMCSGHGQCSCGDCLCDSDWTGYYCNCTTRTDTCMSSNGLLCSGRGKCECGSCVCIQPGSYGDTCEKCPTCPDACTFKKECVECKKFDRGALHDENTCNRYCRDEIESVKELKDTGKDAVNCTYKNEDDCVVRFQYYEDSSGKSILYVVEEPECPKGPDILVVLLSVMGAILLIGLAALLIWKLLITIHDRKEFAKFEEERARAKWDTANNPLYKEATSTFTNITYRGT
Target sequence in this assay (P06756 31-889 limits assumed): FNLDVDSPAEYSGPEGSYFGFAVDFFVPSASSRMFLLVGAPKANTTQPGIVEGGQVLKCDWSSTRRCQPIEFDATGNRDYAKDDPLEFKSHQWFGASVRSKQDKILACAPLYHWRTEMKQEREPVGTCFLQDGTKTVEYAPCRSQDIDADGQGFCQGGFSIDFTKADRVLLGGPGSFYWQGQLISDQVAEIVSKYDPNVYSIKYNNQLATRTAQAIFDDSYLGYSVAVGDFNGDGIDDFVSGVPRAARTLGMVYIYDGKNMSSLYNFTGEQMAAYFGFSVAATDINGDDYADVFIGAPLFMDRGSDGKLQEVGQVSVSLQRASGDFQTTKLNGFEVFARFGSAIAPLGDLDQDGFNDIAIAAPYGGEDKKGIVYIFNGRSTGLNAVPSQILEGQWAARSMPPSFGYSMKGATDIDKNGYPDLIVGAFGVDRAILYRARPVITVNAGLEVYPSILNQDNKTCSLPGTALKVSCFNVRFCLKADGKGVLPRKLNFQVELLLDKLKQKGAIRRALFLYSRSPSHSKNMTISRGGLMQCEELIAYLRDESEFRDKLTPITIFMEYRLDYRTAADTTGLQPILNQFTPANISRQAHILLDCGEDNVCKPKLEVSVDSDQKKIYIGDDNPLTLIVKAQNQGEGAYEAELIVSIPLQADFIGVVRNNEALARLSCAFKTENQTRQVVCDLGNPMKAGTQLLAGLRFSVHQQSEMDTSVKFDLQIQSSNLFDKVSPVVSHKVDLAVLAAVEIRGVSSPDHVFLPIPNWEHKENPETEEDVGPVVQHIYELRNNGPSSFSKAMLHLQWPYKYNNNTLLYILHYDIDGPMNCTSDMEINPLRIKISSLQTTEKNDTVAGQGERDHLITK
Target sequence in this assay (P06756 891-1048 limits assumed): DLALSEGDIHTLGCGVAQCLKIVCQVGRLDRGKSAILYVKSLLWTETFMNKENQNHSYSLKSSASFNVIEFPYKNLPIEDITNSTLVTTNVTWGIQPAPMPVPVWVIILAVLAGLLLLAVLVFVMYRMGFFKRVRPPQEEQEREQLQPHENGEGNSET

The target of series [10] is T1, Integrin alpha-V/beta-3. In words: Drug internalization in human EPC assessed as alphavbeta3-mediated drug uptake by measuring intracellular content per mg protein at 1 uM measured after 1 hr by HPLC-ESI-MS/MS analysis. It counts as ADME, cell-based. The method in brief: as §4
Target sequence in this assay (P05106 27-788 limits assumed): as the sequence (P05106 27-788 limits assumed) above
Target sequence in this assay (P06756 31-889 limits assumed): as the sequence (P06756 31-889 limits assumed) above
Target sequence in this assay (P06756 891-1048 limits assumed): as the sequence (P06756 891-1048 limits assumed) above
In series [11] the target is T1, Integrin alpha-V/beta-3. As to conditions: 1 to 10000 nM.
Series [12] relates to EPC. In words: Inhibition of VEGF-A-induced cell proliferation in human EPC at 1 uM measured after 72 hrs by trypan blue exclusion assay. In kind it is functional, cell-based. The essentials: as §1
The test system of series [13] is EPC. As to the kind of experiment: Antiangiogenic activity in human EPC assessed as inhibition of VEGF-A induced tubule formation at 0.1 to 1 uM measured after 6 hrs by matrigel based phase contrast microscopic analysis. In kind it is functional, cell-based. The essentials:
as §3

Series [14] has as its target T1, Integrin alpha-V/beta-3. In words: Inhibition of vitronectin binding to alphaVbeta3 in human EPC in presence of MnCl2 measured after 30 mins by crystal violet staining based cell adhesion assay. The essentials:
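Plates coated overnight with vitronectin at 4 °C and blocked with PBS/1% BSA. EPCs in serum-free medium preincubated with compound (1–10000 nM) for 30 min at 37 °C with 2.0 mmol/L MnCl2. Plated at 5-6×10^4 cells/well for 1 h at 37 °C. Adherent cells stained with crystal violet, read at 540 nm; % inhibition vs untreated. Triplicate, repeated at least three times.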

Series [15] addresses T1, Integrin alpha-V/beta-3. In words: Drug internalization in human EPC assessed as alphavbeta3-mediated drug uptake at 1 uM measured after 1 hr by HPLC-ESI-MS/MS analysis. In kind it is ADME. The essentials: as §4
Target sequence in this assay (P05106 27-788 limits assumed): as the sequence (P05106 27-788 limits assumed) above
Target sequence in this assay (P06756 31-889 limits assumed): as the sequence (P06756 31-889 limits assumed) above
Target sequence in this assay (P06756 891-1048 limits assumed): as the sequence (P06756 891-1048 limits assumed) above
Series [16] concerns the target T1, Integrin alpha-V/beta-3. In words: Displacement of biotinylated vitronectin from recombinant human integrin alphaVbeta3 dark incubated for 3 hrs by solid-phase receptor binding assay. It counts as protein-complex assay. The essentials:
(§5)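 Recombinant human αvβ3 or α5β1 coated at 0.5 μg/mL overnight at 4 °C in Tris-HCl pH 7.4 buffer with Mn2+, Ca2+, Mg2+, then blocked with 1% BSA. Streptavidin-peroxidase read-out at 415 nm. Triplicate wells, nonlinear regression, run in duplicate.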
Target sequence in this assay (P05106 27-788 limits assumed): as the sequence (P05106 27-788 limits assumed) above
Target sequence in this assay (P06756 31-889 limits assumed): as the sequence (P06756 31-889 limits assumed) above
Target sequence in this assay (P06756 891-1048 limits assumed): as the sequence (P06756 891-1048 limits assumed) above

For series [17], the target named is T2, Vascular endothelial growth factor receptor 2 (Homo sapiens, UniProt P35968). Particulars: at 1 µM.
Series [18] deals with T1, Integrin alpha-V/beta-3. As to the kind of experiment: Drug internalization in human EPC assessed as alphavbeta3-mediated drug uptake per mg protein at 1 uM measured after 1 hr by HPLC-ESI-MS/MS analysis. In kind it is ADME. The method in brief: as §4
Target sequence in this assay (P05106 27-788 limits assumed): as the sequence (P05106 27-788 limits assumed) above
Target sequence in this assay (P06756 31-889 limits assumed): as the sequence (P06756 31-889 limits assumed) above
Target sequence in this assay (P06756 891-1048 limits assumed): as the sequence (P06756 891-1048 limits assumed) above
Series [19] deals with T3, Integrin alpha-5/beta-1 (Homo sapiens, UniProt P05556+P08648). As to the kind of experiment: Displacement of biotinylated fibronectin from recombinant human integrin alpha5beta1 dark incubated for 3 hrs by solid-phase receptor binding assay. It counts as protein-complex assay. The essentials:
as §5

Series [20] has as its target T2, Vascular endothelial growth factor receptor 2. In words: Inhibition of recombinant human VEGFR2 expressed in Sf9 cells using Ulight-CAGAGAIETDKEYYTVKD as substrate measured after 60 mins by LANCE method. On the technique in general: Time-resolved FRET reads energy transfer from a long-lived donor to a nearby acceptor.
A short description of series [21]: Drug uptake in human EPC at 1 uM measured after 1 hr in presence of alphaVbeta3 integrin ligand c(AmpRGD) amine by HPLC-ESI-MS/MS analysis. It counts as ADME, cell-based. The essentials:
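EPCs detached with Accutase, resuspended in serum-free medium, and given compound at 1 μM with or without c(AmpRGD) amine at 100 μM. Incubated at 37 °C, 10% CO2, then washed by centrifugation. Pellets extracted with ethanol at 4 °C for 10 min; content measured by HPLC-ESI-MS/MS.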

In series [22] the target is Platelet-derived growth factor receptor beta (Homo sapiens, UniProt P09619). As to the kind of experiment: Inhibition of recombinant human PDGFRbeta expressed in insect cells using Ulight-Poly GAT[EAY(1:1:1)]n as substrate measured after 30 mins by LANCE method.
The target in series [23] is T3, Integrin alpha-5/beta-1. As to the kind of experiment: Inhibition of alpha5beta1 (unknown origin). It counts as protein-complex assay.
For series [24], the target named is Integrin alpha-V/beta-5 (Homo sapiens, UniProt P06756+P18084). As to the kind of experiment: Displacement of biotinylated vitronectin from human integrin alphaVbeta5 measured after 3 hrs by solid-phase receptor binding assay. It counts as protein-complex assay.
For series [25], the target named is T1, Integrin alpha-V/beta-3. As to the kind of experiment: Displacement of biotinylated vitronectin from human integrin alphaVbeta3 measured after 3 hrs by solid-phase receptor binding assay. In kind it is protein-complex assay. The method in brief: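 Recombinant human αvβ3 or α5β1 coated at 0.5 μg/mL overnight at 4 °C in Tris-HCl pH 7.4 buffer with Mn2+, Ca2+, Mg2+, then blocked with 1% BSA. Triplicate wells, nonlinear regression, run in duplicate.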
Target sequence in this assay (P05106 27-788 limits assumed): as the sequence (P05106 27-788 limits assumed) above
Target sequence in this assay (P06756 31-889 limits assumed): as the sequence (P06756 31-889 limits assumed) above
Target sequence in this assay (P06756 891-1048 limits assumed): as the sequence (P06756 891-1048 limits assumed) above

The source made the active and inactive calls. No cut-off for these calls is given here.

Broadly, the inhibition is the percentage by which the read-out fell short of the control. Usually logD stands for the decadic logarithm of the distribution of all forms, ionised or not, between an organic phase and buffer at a given pH. Lower therefore signals a more hydrophilic compound. As a reminder, the IC50 is the concentration that gives 50% inhibition.

T3 sequence (P05556 21-798 limits assumed): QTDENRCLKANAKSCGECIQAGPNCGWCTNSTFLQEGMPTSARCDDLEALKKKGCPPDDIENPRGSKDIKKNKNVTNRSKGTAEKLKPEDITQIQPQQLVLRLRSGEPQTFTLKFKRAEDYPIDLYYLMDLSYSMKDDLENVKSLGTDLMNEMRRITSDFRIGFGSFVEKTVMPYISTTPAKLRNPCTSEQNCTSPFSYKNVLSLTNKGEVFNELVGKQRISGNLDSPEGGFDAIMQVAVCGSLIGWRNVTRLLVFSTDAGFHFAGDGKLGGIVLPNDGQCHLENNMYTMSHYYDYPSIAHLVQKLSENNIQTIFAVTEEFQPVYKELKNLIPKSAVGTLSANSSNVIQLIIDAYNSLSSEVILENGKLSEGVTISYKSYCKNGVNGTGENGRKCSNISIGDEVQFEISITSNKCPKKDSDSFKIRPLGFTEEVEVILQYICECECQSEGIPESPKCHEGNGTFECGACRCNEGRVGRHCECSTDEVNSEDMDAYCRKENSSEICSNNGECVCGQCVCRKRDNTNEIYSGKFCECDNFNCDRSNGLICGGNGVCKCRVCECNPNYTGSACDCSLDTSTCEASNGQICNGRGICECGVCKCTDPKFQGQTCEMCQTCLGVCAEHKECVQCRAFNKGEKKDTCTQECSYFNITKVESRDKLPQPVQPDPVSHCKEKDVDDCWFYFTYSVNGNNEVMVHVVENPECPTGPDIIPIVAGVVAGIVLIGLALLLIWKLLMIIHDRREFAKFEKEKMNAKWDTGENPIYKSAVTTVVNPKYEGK
T3 sequence (P08648 42-894 limits assumed): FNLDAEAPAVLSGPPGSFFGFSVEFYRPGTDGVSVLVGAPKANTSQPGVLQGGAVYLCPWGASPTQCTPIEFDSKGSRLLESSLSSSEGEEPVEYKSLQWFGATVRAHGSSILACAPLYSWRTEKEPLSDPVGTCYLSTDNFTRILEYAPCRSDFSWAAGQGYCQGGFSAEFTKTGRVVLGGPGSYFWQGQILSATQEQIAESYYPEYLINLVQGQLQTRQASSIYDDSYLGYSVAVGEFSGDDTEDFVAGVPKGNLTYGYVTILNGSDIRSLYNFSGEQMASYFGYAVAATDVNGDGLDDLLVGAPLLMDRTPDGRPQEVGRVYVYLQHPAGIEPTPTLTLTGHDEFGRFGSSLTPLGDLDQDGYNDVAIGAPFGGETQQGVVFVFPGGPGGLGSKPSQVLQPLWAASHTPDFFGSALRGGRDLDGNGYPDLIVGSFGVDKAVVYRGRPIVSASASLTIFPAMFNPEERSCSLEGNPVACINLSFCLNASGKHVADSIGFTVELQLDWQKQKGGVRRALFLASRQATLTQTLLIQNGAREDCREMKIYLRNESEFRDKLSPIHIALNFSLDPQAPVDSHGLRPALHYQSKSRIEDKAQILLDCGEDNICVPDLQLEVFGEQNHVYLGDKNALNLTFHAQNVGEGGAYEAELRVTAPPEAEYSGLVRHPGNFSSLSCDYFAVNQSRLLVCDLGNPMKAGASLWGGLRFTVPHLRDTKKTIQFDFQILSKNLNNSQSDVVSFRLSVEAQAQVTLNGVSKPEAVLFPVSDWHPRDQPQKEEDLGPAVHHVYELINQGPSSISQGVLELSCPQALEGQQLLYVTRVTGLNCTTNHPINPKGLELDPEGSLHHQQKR
T3 sequence (P08648 895-1049 limits assumed): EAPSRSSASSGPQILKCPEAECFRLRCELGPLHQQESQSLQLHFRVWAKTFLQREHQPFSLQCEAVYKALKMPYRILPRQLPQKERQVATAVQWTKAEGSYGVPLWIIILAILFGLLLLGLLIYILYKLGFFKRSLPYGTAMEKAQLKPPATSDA

On to `CCN(CC)CCNC(=O)c1c(C)[nH]c(/C=C2\C(=O)Nc3ccc(F)cc32)c1C` [SUNITINIB], for which, in series [1], the Activity entry was “Non-Toxic”. Further, the values for the remaining at 8 h, 1 µM in [2] and in series [4] were 102% and 97.3%, respectively. In addition, the inhibition entry in [3], in series [7] and in [12] was “Active” in each case. Besides, the pH-dependent lipophilicity (logD) at 4 h in series [5] is 2.51. In addition, in [6], the inhibition at 1 µM is 33%. Moreover, in series [8], the inhibition at 0.01 µM turned out to be 30%. Also, the Drug uptake was 2.9 nmol/mg in series [9] and 5.72 nmol/mg in series [10]. For the same compound, in series [11], the inhibition result is “inactive”.

Take `Cc1[nH]c(/C=C2\C(=O)Nc3ccc(F)cc32)c(C)c1C(=O)NCCNC(=O)CCc1cn(CCCCN2C[C@@H]3C[C@H]2C(=O)N[C@@H](CCCNC(=N)N)C(=O)NCC(=O)N[C@@H](CC(=O)O)C(=O)N3)nn1`: the Activity entry in series [1] is “Non-Toxic”. Besides, the inhibition entry in series [13], in [7] and in series [17] was “Active” each time. In addition, the values for the IC50 in [14], in series [16] and in [19] were 500 nM, 1.24 nM and 30.7 nM, respectively. Moreover, the inhibition result in series [14] was “Dose-dependent effect”. The remaining at 8 h, 1 µM in series [2] worked out at 99%; in [4] it was 88.2%. Moreover, the “log(activity)” value in [15] is 0.64. The same compound yielded a log distribution coefficient (logD) at 4 h in series [5] of -2.03. In series [6], at 1 µM the inhibition was 46%. The inhibition at 0.01 µM in series [8] is 52%. The Drug uptake in series [9] was determined as 0.22 nmol/mg; in series [10] it was 0.26 nmol/mg; in series [18], 4.3 pmol/min. The inhibition result in series [12] is “inactive”.

Regarding `CCN(CCNC(=O)c1c(C)[nH]c(/C=C2\C(=O)Nc3ccc(F)cc32)c1C)CCOCCOCCNC(=O)c1cc(OCc2cn(CCCCN3C[C@@H]4C[C@H]3C(=O)N[C@@H](CCCNC(=N)N)C(=O)NCC(=O)N[C@@H](CC(=O)O)C(=O)N4)nn2)cc(OCc2cn(CCCCN3C[C@@H]4C[C@H]3C(=O)N[C@@H](CCCNC(=N)N)C(=O)NCC(=O)N[C@@H](CC(=O)O)C(=O)N4)nn2)c1`, in [1], the Activity result was “Non-Toxic”. The inhibition result in series [13], in series [3], in series [7], in series [17] and in series [12] was “Active” throughout. Further, the half-inhibitory concentration (IC50) in series [14] was 500 nM; in series [16], 3.8 nM; in series [20], 420 nM; in series [22], 9 nM; in series [19], 95.8 nM. Besides, the inhibition entry in series [14] was “Dose-dependent effect”. The remaining at 8 h, 1 µM is 98.6% in series [2] and 109% in series [4]. Besides, in series [15], the “log(activity)” value came out at 1.19. In series [5], this compound gave a log distribution coefficient (logD) at 4 h of -3.02. This compound returned an inhibition at 1 µM in series [6] of 41%. Besides, the inhibition at 0.01 µM in series [8] is 43%. Moreover, the Drug uptake in series [9] was 0.54 nmol/mg; in series [21], “Not Active”; in series [10] it was 0.94 nmol/mg; in series [18], 15.7 pmol/min.

For the compound `CCN(CCNC(=O)c1c(C)[nH]c(/C=C2\C(=O)Nc3ccc(F)cc32)c1C)CCOCCOCCOCc1cn(CCCCN2C[C@@H]3C[C@H]2C(=O)N[C@@H](CCCNC(=N)N)C(=O)NCC(=O)N[C@@H](CC(=O)O)C(=O)N3)nn1`, the Activity entry in series [1] is on record as “Non-Toxic”. The half-inhibitory concentration (IC50) in series [14] was 10000 nM; in series [16] it was 5.1 nM; in series [19], 101 nM. Further, the remaining at 8 h, 1 µM in [2] worked out at 107%; in series [4], 104%. Moreover, the “log(activity)” value in series [15] was 0.9. Also, in series [5], the logD at 4 h was -2.56. The inhibition at 1 µM in [6] came to 24%. The inhibition entry in series [7] and in series [17] was “Active” each time. In addition, the Drug uptake was 0.43 nmol/mg in series [9], “Not Active” in series [21], 0.48 nmol/mg in series [10] and 8 pmol/min in series [18]. Moreover, the inhibition entry in [12] is “inactive”.

Regarding `N=C(N)NCCC[C@@H]1NC(=O)[C@@H]2C[C@@H](CN2CCN)NC(=O)[C@H](CC(=O)O)NC(=O)CNC1=O`, the values for the IC50 in [23], in [24] and in series [25] were 152 nM, 315 nM and 6.1 nM, respectively.

Source of the values: ChEMBL document CHEMBL4000184, “Synthesis of Novel c(AmpRGD)-Sunitinib Dual Conjugates as Molecular Tools Targeting the αvβ3 Integrin/VEGFR2 Couple and Impairing Tumor-Associated Angiogenesis” (J Med Chem, 2017).
